From ChEMBL document CHEMBL3769366, “Novel tricyclic pyrazolo[1,5-d][1,4]benzoxazepin-5(6H)-one: Design, synthesis, model and use as hMAO-B inhibitors” (Bioorg Med Chem, 2016)

Assays:
[1] = molecular target: T1, Amine oxidase [flavin-containing] A (Homo sapiens, UniProt P21397); experiment: (§1) Inhibition of recombinant human microsomal MAO-A expressed in baculovirus-infected insect cells using p-tyramine as substrate assessed as H2O2 production at 60 uM pretreated for 15 mins followed by addition of Amplex Red, horseradish peroxidase and substrate measured for 15 mins by fluorimetric method; settings: 0.25 h
T1 sequence (P21397 whole entry): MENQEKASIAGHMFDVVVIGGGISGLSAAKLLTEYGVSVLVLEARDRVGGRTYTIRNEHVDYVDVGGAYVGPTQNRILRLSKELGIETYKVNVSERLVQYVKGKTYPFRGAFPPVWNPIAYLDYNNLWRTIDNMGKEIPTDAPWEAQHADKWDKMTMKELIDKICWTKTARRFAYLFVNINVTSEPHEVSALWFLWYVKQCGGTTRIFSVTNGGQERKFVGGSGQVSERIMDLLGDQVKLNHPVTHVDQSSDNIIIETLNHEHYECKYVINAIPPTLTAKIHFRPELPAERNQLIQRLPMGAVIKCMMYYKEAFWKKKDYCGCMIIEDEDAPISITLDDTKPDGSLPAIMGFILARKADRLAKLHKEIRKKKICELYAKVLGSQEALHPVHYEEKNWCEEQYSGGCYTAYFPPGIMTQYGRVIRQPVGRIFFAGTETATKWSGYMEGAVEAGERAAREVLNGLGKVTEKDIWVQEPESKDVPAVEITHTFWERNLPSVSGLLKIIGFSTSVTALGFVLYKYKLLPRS
In short: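 Human MAO-A from microsomes of insect cells infected with recombinant baculovirus, 1.1 µg protein, adjusted to a rate of 165 pmol p-tyramine/min. Inhibitors in 0.05 M sodium phosphate pH 7.4, preincubated 15 min at 37 °C. Reaction started with 200 µM Amplex Red, 1 U/mL HRP and 1 mM p-tyramine. H2O2-derived resorufin fluorescence (ex 545/em 590 nm) read over 15 min at 37 °C, linear phase.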

[2] = molecular target: T2, Amine oxidase [flavin-containing] B (Homo sapiens, UniProt P27338); experiment: Inhibition of recombinant human microsomal MAO-B expressed in baculovirus-infected insect cells using p-tyramine as substrate assessed as H2O2 production pretreated for 15 mins followed by addition of Amplex Red, horseradish peroxidase and substrate measured for 15 mins by fluorimetric method; type: cell-based
T2 sequence (P27338 whole entry): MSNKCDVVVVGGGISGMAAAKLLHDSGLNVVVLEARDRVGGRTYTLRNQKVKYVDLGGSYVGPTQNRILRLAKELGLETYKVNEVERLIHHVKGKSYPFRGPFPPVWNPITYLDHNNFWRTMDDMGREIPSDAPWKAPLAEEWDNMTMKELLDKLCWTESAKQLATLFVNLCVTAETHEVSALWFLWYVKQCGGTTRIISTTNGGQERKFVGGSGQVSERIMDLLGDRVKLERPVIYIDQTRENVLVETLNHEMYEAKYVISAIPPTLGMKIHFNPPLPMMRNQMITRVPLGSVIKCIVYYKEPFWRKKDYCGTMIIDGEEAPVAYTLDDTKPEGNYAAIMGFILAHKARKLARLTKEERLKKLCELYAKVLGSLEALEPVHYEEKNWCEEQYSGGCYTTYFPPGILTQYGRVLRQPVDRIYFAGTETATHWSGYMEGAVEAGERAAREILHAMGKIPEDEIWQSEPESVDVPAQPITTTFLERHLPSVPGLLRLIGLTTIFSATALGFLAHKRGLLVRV

Homo sapiens = species: Homo sapiens; experiment: Selectivity index, ratio of IC50 for recombinant human microsomal MAO-A to recombinant human microsomal MAO-B
[3] = molecular target: T1, Amine oxidase [flavin-containing] A; experiment: Inhibition of recombinant human microsomal MAO-A expressed in baculovirus-infected insect cells using p-tyramine as substrate assessed as H2O2 production pretreated for 15 mins followed by addition of Amplex Red, horseradish peroxidase and substrate measured for 15 mins by fluorimetric method
[4] = molecular target: T2, Amine oxidase [flavin-containing] B; experiment: as §1, with “MAO-B” for “MAO-A”; settings: 0.25 h

Row | SMILES | inhibition (INH) [1] | IC50 [2] | Ratio IC50 (Homo sapiens) | IC50 [3] | INH [4]
1 | COc1ccc(C2=NN3C(=O)COc4ccc(Cl)cc4C3C2)cc1 (stereo not given) | Not Active | 2720 nM | 22 |  | 
2 | CC1Oc2ccccc2C2CC(c3ccccc3Cl)=NN2C1=O (stereo not given) |  | 348 nM | 11.7 | 4050 nM | 
3 | O=C1COc2ccc(Cl)cc2C2CC(c3ccccc3F)=NN12 (stereo not given) | Not Active | 584 nM | 103 |  | 
4 | O=C1COc2ccccc2C2CC(c3ccccc3)=NN12 (stereo not given) |  | 2880 nM | 0.8 | 2190 nM | 
5 | CC1Oc2ccccc2C2CC(c3ccc(Cl)cc3)=NN2C1=O (stereo not given) | Not Active | 452 nM | 133 |  | 
6 | COc1ccc(C2=NN3C(=O)COc4ccccc4C3C2)cc1 (stereo not given) | Not Active |  |  |  | Not Active
7 | Cc1ccccc1C1=NN2C(=O)COc3ccccc3C2C1 (stereo not given) | Not Active |  |  |  | Not Active
8 | CC(C)c1ccc(C2=NN3C(=O)COc4ccccc4C3C2)cc1 (stereo not given) | Not Active | 3520 nM | 17 |  | 
9 | COc1ccc(C2=NN3C(=O)C(C)Oc4ccccc4C3C2)cc1 (stereo not given) | Not Active |  |  |  | Not Active
10 | C#CCN(C)[C@H](C)Cc1ccccc1 [SELEGILINE] | Not Active |  |  |  | 
11 | CC1Oc2ccccc2C2CC(c3ccccc3)=NN2C1=O (stereo not given) | Not Active | 34700 nM | 1.7 |  | 
12 | Cc1ccc(C2=NN3C(=O)C(C)Oc4ccccc4C3C2)cc1 (stereo not given) | Not Active | 45200 nM | 1.3 |  | 
13 | O=C1COc2ccccc2C2CC(c3ccc(Cl)cc3)=NN12 (stereo not given) |  |  | 0.9 | 53300 nM | Not Active
14 | O=C1COc2ccc(Cl)cc2C2CC(c3ccc(Cl)cc3)=NN12 (stereo not given) |  | 504 nM | 9.3 | 4710 nM | 
15 | O=C1COc2ccccc2C2CC(c3ccc(F)cc3)=NN12 (stereo not given) | Not Active | 1780 nM | 33.7 |  | 
16 | Cc1ccc(C2=NN3C(=O)COc4ccc(Cl)cc4C3C2)cc1 (stereo not given) |  | 1630 nM | 2.4 | 3900 nM | 
17 | Cc1ccc(C2=NN3C(=O)COc4ccccc4C3C2)cc1 (stereo not given) | Not Active |  |  |  | Not Active
18 | O=C1COc2ccccc2C2CC(c3ccccc3Cl)=NN12 (stereo not given) |  | 1320 nM | 42.1 | 55700 nM | 
19 | COc1ccc(C2=NN3C(=O)COc4c(Br)cc(Br)cc4C3C2)cc1 (stereo not given) |  | 467 nM | 10.2 | 4760 nM | 
20 | CC1Oc2ccccc2C2CC(c3ccc(F)cc3)=NN2C1=O (stereo not given) | Not Active | 221 nM | 271 |  | 
21 | O=C1COc2ccc(Cl)cc2C2CC(c3ccc(F)cc3)=NN12 (stereo not given) |  | 242 nM | 19.2 | 4650 nM | 
22 | O=C1COc2ccc(Cl)cc2C2CC(c3ccccc3)=NN12 (stereo not given) | Not Active | 2570 nM | 23.4 |  | 
